Results reported in ChEMBL document CHEMBL1121715, “New antiarrhythmic agents. 4. 1'-(Aminoalkyl)-1,2,3,4-tetrahydronaphthalene-1-spiro-3'-pyrrolidine-2',5'-dione derivatives” (J Med Chem, 1981).
Several values for one entry are separate records, joined by “and”; a condition that tells them apart may be missing. Equal entries are not always repeated.

Assays:
Mus musculus [1] = assay: Protection against chloroform induced arrhythmias in mice after subcutaneous administration at 100 mg/kg dose.; type: functional
In short: (§1)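 Groups of 10 unanesthetized mice got sc injection of drug in 0.9% saline. After 20 min observation they were placed one by one in chloroform-vapor-saturated air. When breathing stopped, the thorax was opened and the heart inspected by eye; coordinated ventricular contractions counted as protected.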

Mus musculus [2] = organism: Mus musculus; assay: Percentage toxicity measured as loss of righting reflex.; type: organism-based; conditions: in vivo
In short: (§2)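 Mice (groups of 10) were dosed sc with drug in 0.9% saline and watched for 20 min for overt toxicity (ataxia, convulsions, loss of righting reflex, death) before chloroform exposure.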

Canis familiaris [3] = assay: MABP value was measured in anesthetized dog at 0.038 dose; type: functional, Canis lupus familiaris; conditions: in the assay text read “unanesthetized dog” for “anesthetized dog”
In short: (§3)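 Adult female dogs (6.7–14.5 kg) had the left anterior descending coronary artery ligated in two stages the day before testing. Dogs were unanesthetized. Ectopic beats (% of ventricular rate) and mean arterial pressure were read at maximal antiarrhythmic effect against the cumulative dose.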

Canis familiaris [4] = assay: Ventricular rate was measured in anesthetized dog at 0.056 dose; type: functional, Canis lupus familiaris, Heart; conditions: in the assay text read “unanesthetized dog” for “anesthetized dog”
In short: (§4)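 Adult female dogs (6.7–14.5 kg) had two-stage ligation of the left anterior descending coronary artery the day before testing. After control ventricular rate, % ectopic beats and mean arterial pressure were recorded, the drug (HCl salt, isotonic solution) was infused iv without anesthesia at 0.1, 0.5 or 1.0 (mg/kg)/min, mostly 0.5. Infusion continued until the arrhythmia was abolished or cardiovascular/CNS toxicity appeared. Cumulative dose is given in mmol/kg; toxicity included convulsion and P-R prolongation ≥25%.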

Canis familiaris [5] = assay: % ectopic beats was measured in unanesthetized dog at 0.084 dose
Mus musculus [6] = organism: Mus musculus; assay: Percentage toxicity measured as convulsions.; type: organism-based; conditions: in vivo; in short: as §2
Canis familiaris [7] = assay: MABP value was measured in anesthetized dog at 0.056 dose; type: functional, Canis lupus familiaris; conditions: in the assay text read “unanesthetized dog” for “anesthetized dog”; in short: as §4
Canis familiaris [8] = assay: Ventricular rate was measured in anesthetized dog at 0.042d dose; type: functional, Canis lupus familiaris, Heart; conditions: in the assay text read “unanesthetized dog” for “anesthetized dog”; in short: as §4
Mus musculus [9] = organism: Mus musculus; assay: Percentage toxicity measured as ataxia.; type: organism-based; conditions: in vivo; in short: as §2
Canis familiaris [10] = assay: Blood level was measured in anesthetized dog at 0.084 dose; type: functional, Canis lupus familiaris
Canis familiaris [11] = assay: Blood level was measured in anesthetized dog at 0.042 dose; type: functional, Canis lupus familiaris
Canis familiaris [12] = assay: Ventricular rate was measured in anesthetized dog at 0.042 dose; type: functional, Canis lupus familiaris, Heart; conditions: in the assay text read “unanesthetized dog” for “anesthetized dog”; in short: as §4
Canis familiaris [13] = assay: MABP value was measured in anesthetized dog at 0.042 dose; type: functional, Canis lupus familiaris
Canis familiaris [14] = assay: % ectopic beats was measured in anesthetized dog at 0.038 dose; type: functional, Canis lupus familiaris, Heart; conditions: in the assay text read “unanesthetized” for “anesthetized”; in short: as §3
Canis familiaris [15] = organism: Canis familiaris; assay: (§5) The dose at which toxicity was measured; type: organism-based, Canis lupus familiaris; parameters: unit: mmol/kg; conditions: dog, in vivo; in short: as §4
Canis familiaris [16] = organism: Canis familiaris; assay: MABP value was measured in […] at 0.084 dose; type: functional, Canis lupus familiaris; in short: as §4
Canis familiaris [17] = assay: Ventricular rate was measured in anesthetized dog at 0.038 dose; type: functional, Canis lupus familiaris, Heart; conditions: in the assay text read “unanesthetized dog” for “anesthetized dog”; in short: as §4
Canis familiaris [18] = assay: % ectopic beats was measured in unanesthetized dog at 0.056 dose
[19] = Percentage toxicity measured as death of mice.; type: organism-based; parameters: concentration or dose not given beside the values; conditions: mouse, in vivo; read-out: Death
Canis familiaris [20] = organism: Canis familiaris; assay: Nature of toxicity was expressed; convulsion; type: organism-based, Canis lupus familiaris; conditions: dog, in vivo; in short: as §4
Canis familiaris [21] = assay: Ventricular rate was measured in anesthetized dog at 0.084 dose; type: functional, Canis lupus familiaris, Heart; conditions: in the assay text read “unanesthetized” for “anesthetized”
In short: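 Adult female dogs (6.7–14.5 kg) had ventricular arrhythmias from two-stage ligation of the left anterior descending coronary artery the day before. Ventricular rate (bpm) was read at maximal antiarrhythmic effect against cumulative dose.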

Canis familiaris [22] = organism: Canis familiaris; assay: as §5; type: organism-based, Canis lupus familiaris; conditions: dog, in vivo; in short: as §4
Canis familiaris [23] = organism: Canis familiaris; assay: (§6) Maximum dose of the Compound; type: functional, Canis lupus familiaris; in short: as §4
[24] = Volume of distribution was measured at given dose of 34 umol/kg; type: ADME, organism-based; conditions: in vivo
In short: (§7)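 In dogs given iv infusions, blood samples were alkaline-extracted (pH 10.3) into methylene chloride and derivatized with heptafluorobutyrylimidazole. Concentrations were measured by GC-FID against an internal standard using standard curves. Clearance was total dose ÷ blood-level AUC (zero to infinity), and volume of distribution was clearance ÷ elimination rate constant.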

Mus musculus [25] = assay: Protection against chloroform induced arrhythmias was measured in mice after sc administration at given dose.; type: functional; conditions: Mus musculus, sc; read-out: ED50; in short: as §1
Canis familiaris [26] = assay: MABP value was measured in anesthetized dog at 0.047 dose.; type: functional, Canis lupus familiaris; conditions: in the assay text read “unanesthetized dog” for “anesthetized dog”; in short: as §4
Canis familiaris [27] = assay: Ventricular rate was measured in anesthetized dog at 0.016 dose; type: functional, Canis lupus familiaris, Heart; conditions: in the assay text read “unanesthetized dog” for “anesthetized dog”; in short: as §4
[28] = Maximal concentration in dogs after 34 umol/kg intravenous dose; conditions: dog, in vivo
Canis familiaris [29] = assay: Blood level was measured in anesthetized dog at 0.016d ose.; type: functional, Canis lupus familiaris; conditions: in the assay text read “unanesthetized” for “anesthetized”
In short: (§8)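 Blood was sampled from unanesthetized dogs with coronary-ligation arrhythmias during iv drug infusion. Each 1 mL sample was mixed with internal standard and pH 10.3 ammonium citrate/ammonia buffer and extracted into methylene chloride. The extract was dried at 50 °C and derivatized with heptafluorobutyrylimidazole. Analysis was by GC with flame-ionization detection (3% JXR column, 220 °C). Concentration came from the drug/internal standard peak-height ratio against standard curves.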

Canis familiaris [30] = organism: Canis familiaris; assay: (§9) The dose at which toxicity was measured.; type: organism-based, Canis lupus familiaris; conditions: dog, in vivo; in short: as §4
Canis familiaris [31] = organism: Canis familiaris; assay: (§10) Toxicity of blood level was measured; type: organism-based, Canis lupus familiaris; conditions: dog, in vivo
In short: (§11)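 In coronary-ligated conscious dogs under iv infusion, blood was sampled at toxicity. Drug was extracted with methylene chloride at pH 10.3 (ammonium citrate/ammonia) with another analogue as internal standard, then derivatized with heptafluorobutyrylimidazole. Assay was GC-FID on 3% JXR, quantified from drug/internal standard peak-height ratio against standard curves; results in μmol/mL.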

Canis familiaris [32] = assay: Blood level was measured in anesthetized 0.047 at given dose.; type: functional, Canis lupus familiaris; conditions: in the assay text read “unanesthetized” for “anesthetized”; in short: as §8
[33] = Maximal concentration in dogs after intravenous administration; conditions: dog, in vivo
Canis familiaris [34] = assay: as above; conditions: dog, in vivo
Canis familiaris [35] = organism: Canis familiaris; assay: as §6; type: ADME, organism-based, Canis lupus familiaris; conditions: dog, in vivo; in short: as §4
Canis familiaris [36] = assay: Ventricular rate was measured in anesthetized dog at 0.047 dose; type: functional, Canis lupus familiaris, Heart; conditions: in the assay text read “unanesthetized dog” for “anesthetized dog”; in short: as §4
Canis familiaris [37] = assay: % ectopic beats was measured in anesthetized dog at 0.016 dose.; type: functional, Canis lupus familiaris, Heart; conditions: in the assay text read “unanesthetized” for “anesthetized”; in short: as §3
Canis familiaris [38] = assay: % ectopic beats was measured in anesthetized dog at 0.047 dose.; type: functional, Canis lupus familiaris, Heart; conditions: in the assay text read “unanesthetized” for “anesthetized”; in short: as §3
Canis familiaris [39] = organism: Canis familiaris; assay: as §10; type: organism-based, Canis lupus familiaris; conditions: dog, in vivo; in short: as §11; remark: listed apart in the source
[40] = Volume of distribution was measured at given dose of 43 umol/kg; type: ADME, organism-based; conditions: in vivo; in short: as §7
Canis familiaris [41] = assay: MABP value was measured in anesthetized dog at 0.016 dose.; type: functional, Canis lupus familiaris; conditions: in the assay text read “unanesthetized dog” for “anesthetized dog”; in short: as §3
[42] = Volume of distribution was measured at given dose of 81 umol/kg; type: ADME, organism-based; conditions: in vivo; in short: as §7
[43] = Total body clearance was measured at given dose.; type: ADME, organism-based; conditions: in vivo
In short: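 Blood levels came from the iv-infused dogs, measured by GC-FID after methylene chloride extraction and heptafluorobutyryl derivatization with an internal standard. Total body clearance was total dose divided by the blood-level AUC (zero to infinity); volume of distribution was clearance divided by the elimination rate constant.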

Canis familiaris [44] = organism: Canis familiaris; assay: as §9; type: organism-based, Canis lupus familiaris; conditions: dog, in vivo; in short: as §4; remark: listed apart in the source

## CC(C)Oc1ccc2c(c1)C1(CCC2)CC(=O)N(CCCN(C)C)C1=O (stereo not given)
Mus musculus [1]
  Protection: 50%
Mus musculus [2]
  Loss of righting reflex: 10%
Canis familiaris [3]
  MABP: 75 mmHg
Canis familiaris [4]
  Ventricular rate: 171 beats min-1
Canis familiaris [5]
  Ectopic beats: 15%
Mus musculus [6]
  Convulsion: 0%
Canis familiaris [7]
  MABP: 110 mmHg
Canis familiaris [8]
  Ventricular rate: 150 beats min-1
Mus musculus [9]
  Ataxia: 100%
Canis familiaris [10]
  Blood level: 0.021 uM ml-1
Canis familiaris [11]
  Blood level: 0.013 uM ml-1
Canis familiaris [12]
  Ventricular rate: 165 beats min-1
Canis familiaris [13]
  MABP: 90 mmHg and 100 mmHg
Canis familiaris [14]
  Etopic beats: 2%
Canis familiaris [15]
  Cumulative dose: 0.077 and 0.133
Canis familiaris [16]
  MABP: 125 mmHg
Canis familiaris [17]
  Ventricular rate: 120 beats min-1
Canis familiaris [18]
  Ectopic beats: 5%
[19]
  mortality: 0%
Canis familiaris [20]
  Nature: convulsion
Canis familiaris [21]
  Ventricular rate: 138 beats min-1
Canis familiaris [22]
  Cumulative dose: 0.066

## CCN(CC)CCCCN1C(=O)CC2(CCCc3ccc(OC)cc32)C1=O (stereo not given)
Mus musculus [1]
  Protection: 80%
Mus musculus [2]
  Loss of righting reflex: 0%
Mus musculus [6]
  Convulsion: 0%
Canis familiaris [23]
  Dose: 81 µM/kg and 43 µM/kg
[24]
  Vd: 2.64 L/kg
Mus musculus [25]
  ED50: 130 µmol/kg
Canis familiaris [26]
  MABP: 100 mmHg
Canis familiaris [27]
  Ventricular rate: 147 beats min-1
[28]
  Cmax: 12 µM
Canis familiaris [29]
  Blood level: 0.011 uM ml-1
Canis familiaris [30]
  Cumulative dose: 0.081
Mus musculus [9]
  Ataxia: 0%
Canis familiaris [31]
  Blood level: 18 µM
Canis familiaris [32]
  Blood level: 0.02 uM ml-1
[33]
  Cmax: 29 µM
Canis familiaris [34]
  Cmax: 20 µM
Canis familiaris [35]
  Dose: 34 µM/kg
Canis familiaris [36]
  Ventricular rate: 165 beats min-1
Canis familiaris [37]
  Etopic beats: 1%
Canis familiaris [38]
  Etopic beats: 0%
Canis familiaris [39]
  Blood level: 0.029 uM ml-1
[40]
  Vd: 2.47 L/kg
Canis familiaris [41]
  MABP: 95 mmHg
[19]
  mortality: 0%
[42]
  Vd: 3.41 L/kg
[43]
  ClB: 8.22 mL/min/kg and 12.8 mL/min/kg
[43]; ClB
  clearance: 10.4 mL/min/kg
Canis familiaris [44]
  Cumulative dose: 0.02
